PubChem BioAssay AID1325 (NMMLSC, 2008)
Out of some 190,000 compounds screened, about 200 (0.11%) were called active.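 How the source made its calls: active means inhibition above 80%; inactive means the rest.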 For the sample, actives were picked, then their nearest neighbours and some compounds at random.

Target: Broad substrate specificity ATP-binding cassette transporter ABCG2 (Homo sapiens) (UniProt Q9UNQ0)
Experiment: ABCG2 efflux pump inhibitors, primary screen, multiplex with ABCB1, IgMXP3 cells, flow cytometry (AID 1325);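 further: 0% = DMSO and 100% = nicardipine control wells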
Details: JC-1 efflux, at 6.6 µM, active compounds read high
Outline: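 Assay system – ABCG2 IgMXP3 and barcoded ABCB1 CCRF-Adr cell mix · Input – 3 million cells/mL in well · Reagent – JC-1 fluorescent substrate · Compound – single test compound dose, 6.6 µM final · Timing – 10 min exposure at 25 °C with rotation, no wash · Detection – flow cytometry of retained JC-1 fluorescence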

Sequence of Broad substrate specificity ATP-binding cassette transporter ABCG2 (Homo sapiens) (Q9UNQ0 whole entry, looked up): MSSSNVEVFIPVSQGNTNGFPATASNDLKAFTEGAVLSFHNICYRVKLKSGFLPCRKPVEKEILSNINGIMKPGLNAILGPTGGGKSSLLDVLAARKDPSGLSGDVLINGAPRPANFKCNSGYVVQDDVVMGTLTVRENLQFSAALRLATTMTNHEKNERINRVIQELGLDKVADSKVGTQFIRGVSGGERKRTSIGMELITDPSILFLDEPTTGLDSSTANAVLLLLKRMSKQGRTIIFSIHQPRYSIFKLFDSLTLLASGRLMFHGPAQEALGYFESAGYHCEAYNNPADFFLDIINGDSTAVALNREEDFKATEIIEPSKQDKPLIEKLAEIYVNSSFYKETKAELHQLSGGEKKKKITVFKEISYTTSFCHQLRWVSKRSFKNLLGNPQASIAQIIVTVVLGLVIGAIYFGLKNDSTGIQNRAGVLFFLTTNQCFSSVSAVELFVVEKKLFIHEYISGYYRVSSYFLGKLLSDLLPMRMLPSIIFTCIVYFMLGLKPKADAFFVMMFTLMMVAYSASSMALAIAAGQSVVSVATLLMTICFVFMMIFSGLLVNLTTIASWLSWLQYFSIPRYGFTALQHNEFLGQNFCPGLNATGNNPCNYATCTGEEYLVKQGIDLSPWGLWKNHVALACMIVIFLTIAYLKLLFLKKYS

Structure (SMILES)	inhibition
CCC1CCCCN1C(=S)Nc1ccc(SC(F)F)cc1 (stereo not given)	0% (inactive)
CCn1nc(C)cc1C(=O)N1CCCC(C(=O)c2cccc(OC)c2)C1 (stereo not given)	-0.58% (inactive)
C=CCNC(=O)/C=C/c1ccc(C(C)C)cc1	3.56% (inactive)
CCOc1ccc(C(CC(=O)O)NC(=O)C23CC4CC(CC(C4)C2)C3)cc1OC (stereo not given)	-1.01% (inactive)
Cc1nc(N)c(Br)c(C)c1Br	2.8% (inactive)
COc1ccccc1NC(=O)c1c(Br)cnn1C	9.25% (inactive)
COc1ccc(-c2cn(-c3ccc(OC)cc3)c(=S)[nH]2)cc1	6.92% (inactive)
CC(Sc1nc2cc(Cl)ccc2s1)C(=O)Nc1ccc2c(c1)OCO2 (stereo not given)	0% (inactive)
C=CCc1cccc2cc(C(=O)Nc3ccc(NC(C)=O)cc3)c(=O)oc12	0.59% (inactive)
Cc1ccc(NC(=O)C2(N3CCC3=O)CCCCC2)cc1	0.01% (inactive)
O=[N+]([O-])c1ccc2[nH]c3c(c2c1)CCCC3O (stereo not given)	14.8% (inactive)
Cc1cc(NC(=O)CSc2nc3cc(Cl)ccc3c(=O)n2Cc2ccco2)no1	5.22% (inactive)
N#C/C(=C/c1ccc(N2CCOCC2)o1)C(=O)N1CCOCC1	7.86% (inactive)
C=CCn1c(-c2sc(-c3ccccc3)nc2C)n[nH]c1=S	1.76% (inactive)
CC1(C)CC(=O)C2=C(C1)Nc1cc(C(=O)c3ccccc3)ccc1NC2c1ccccn1 (stereo not given)	1.87% (inactive)
COc1ccc(C(=O)Nc2ccc(-n3nncc3C(C)(C)C)cc2)cc1	1.71% (inactive)
Cc1cccc(N2C(=O)SC(SC(=Nc3ccccc3)Nc3ccccc3)C2=O)c1 (stereo not given)	0.89% (inactive)
COc1ccc(C)cc1NC(=S)Nc1ccccc1SC	0.21% (inactive)
Cc1ccc2sc(NNC(=O)c3ccc4c(c3)OCCO4)nc2c1C	0% (inactive)
COc1ccc(-c2[nH]ncc2CN(Cc2nccn2C)C(C)C)cc1F	3.43% (inactive)

Structure (SMILES)	inhibition
CCOC(=O)C1=C(CC)Nc2ccccc2N=C1N	0.61% (inactive)
CN1C(=O)/C(=C/C=C2\SCCN2C)OC1=S	-0.91% (inactive)
C/C(=N/O)c1ccc(N2C(=O)C3C4C=CC(C3C2=O)C2C3C(=O)N(c5ccc(/C(C)=N/O)cc5)C(=O)C3C42)cc1 (stereo not given)	-1.72% (inactive)
CC(CNc1ccc([N+](=O)[O-])c2cccnc12)Nc1c([N+](=O)[O-])cc(C(F)(F)F)cc1[N+](=O)[O-] (stereo not given)	23.1% (inactive)
COc1ccccc1-c1nnc(NC(=O)c2ccc3ncsc3c2)o1	-4.46% (inactive)
CCN1CCN(C(=O)CCN2C(=O)c3ccccc3C2=O)CC1	12.2% (inactive)
Cc1ccc2c(CC(=O)NCc3cccs3)coc2c1	9.43% (inactive)
CCOC(=O)C1=C(CC)OC(N)=C(C#N)C1c1ccc(F)cc1F (stereo not given)	-0.41% (inactive)
O=C(NCc1ccccn1)c1cc(Br)ccc1Cl	2.2% (inactive)
CC(C)n1c(-c2ccncc2)n[nH]c1=S	0.69% (inactive)
Cn1cc(CN2CCCC(CO)C2)c(-c2ccc(Oc3ccccc3)cc2)n1 (stereo not given)	-1.73% (inactive)
O=C(COc1ccc(S(=O)(=O)N2CCCCC2)cc1)NCc1ccccn1	1.47% (inactive)
Cc1ccc(NC(=O)C(=O)NCc2ccc(/C=N/NC(=O)c3c(C)nc4cc(C)ccn34)o2)cc1	24.5% (inactive)
CCc1nnc(NC(=O)CSc2nc(SC)ns2)s1	1.21% (inactive)
CC(C)(C)C(=O)CN1C2=NCCN2c2ccccc21	2.76% (inactive)
CCOc1ccc(CN2CCN(Cc3ccon3)CC2CCO)cc1 (stereo not given)	-2.99% (inactive)
NS(=O)(=O)c1ccc(NC(=O)COC(=O)c2ccco2)cc1	10% (inactive)
CN(Cc1ccccc1)C(=O)CCc1ccccc1	1.98% (inactive)
O=C1NC(c2ccc(-c3ccccc3[N+](=O)[O-])o2)C(C(=O)c2ccc(Cl)cc2)C(O)(C(F)(F)F)N1 (stereo not given)	14.6% (inactive)
Cc1ccc(C(=O)COC(=O)c2cccc(N3C(=O)c4c(C)nc5ccccc5c4C3=O)c2)cc1C	15.3% (inactive)

Structure (SMILES)	inhibition
COc1ccc(CN(C)C(C)C(=O)NC2CCCc3ccccc32)cc1 (stereo not given)	6.36% (inactive)
CCOC(=O)CNc1nc2ccccc2n2c(C)nnc12	4.58% (inactive)
O=C(NC1CCN(Cc2ccccc2)CC1)c1cc(Br)c(Br)[nH]1	4.52% (inactive)
COc1cccc(/C(C)=N/Nc2ncc(Cl)cc2Cl)c1	16.5% (inactive)
CC(C)N(C)C(=O)CCc1nnc(CCc2c[nH]c3ccccc23)o1	5.03% (inactive)
Clc1ccc(-c2ncc3ccccn23)c(Cl)c1	-0.33% (inactive)
CC(C)(C)n1nc2c(c1NC(=O)c1cc3ccccc3o1)CSC2	0.23% (inactive)
Cc1cc(C(=O)COC(=O)c2cccs2)c(C)n1-c1c(C)n(C)n(-c2ccccc2)c1=O	1.17% (inactive)
CCc1nnc(NC(=O)Cc2cccs2)s1	-0.23% (inactive)
Cc1c(Cl)cnc(NC(=O)COC(=O)c2ccc(S(=O)(=O)NCc3ccco3)cc2)c1Cl	-0.23% (inactive)
CSc1ccc(CN2C(=O)NC3(CCCCCC3)C2=O)cc1	-1.59% (inactive)
NC(=O)CCC(NS(=O)(=O)c1ccc(Cl)cc1)C(=O)NCc1ccccc1Cl (stereo not given)	4.92% (inactive)
Cc1c(Cc2ccccc2)c(=O)oc2cc(OCC(N)=O)ccc12	0.67% (inactive)
O=C(Cc1ccc(F)cc1)N/N=C/c1ccc2c(c1)OCO2	10.1% (inactive)
CCOC(=O)c1c(NC(=O)c2ccc(Br)o2)sc2c1CCCC2	14.6% (inactive)
CCCC(=O)NC(=S)Nc1ccc(CN2CCOCC2)cc1	1.31% (inactive)
Cc1ccccc1N/C(SCc1ccc(Cl)cc1)=C(/C#N)C(N)=O	9.99% (inactive)
Cc1[nH]c2ccccc2c1/C=N/NC(=O)CNC(=O)c1ccc2c(c1)OCO2	0.16% (inactive)
Cc1nn(CC(=O)Nc2ccc3c(c2)OCO3)c(C)c1[N+](=O)[O-]	11.5% (inactive)
C/C(=N\Nc1ncc(Cl)cc1Cl)c1ccc(S(=O)(=O)NCc2ccco2)cc1	81.6% (active)
